Results on 11 compounds are retold here after ChEMBL document CHEMBL1833827, “Synthesis and anticandidal activity of new triazolothiadiazine derivatives” (Eur J Med Chem, 2011).

Values after ≈ are worked out from the molar mass of the structure shown.

Experiment [1] relates to Nakaseomyces glabratus. Put plainly: Antifungal activity against Candida glabrata clinical isolate (Anadolu university) by NCCLS M27-A2 microbroth dilution method. The class given is functional.
The next experiment deals with Candida tropicalis. Put plainly: Antifungal activity against Candida tropicalis NRRL Y-12968 by NCCLS M27-A2 microbroth dilution method. The class given is functional.
The next experiment concerns NIH3T3. Briefly: Cytotoxicity against mouse NIH/3T3 cells after 24 hrs by MTT assay. It is filed as cell-based. To be noted: NIH3T3, 24 h. In a few lines:
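NIH/3T3 mouse fibroblasts (ATCC) grown in DMEM with 10% fetal calf serum, penicillin and streptomycin at 37 °C in 5% CO2. Cells were seeded at 2 × 10^4 cells/mL and preincubated 24 h. Compounds went from DMSO stocks diluted in medium (final DMSO <0.1%) at 0.5–500 µg/mL for 24 h. MTT was added at 0.5 mg/mL final for 4 h at 37 °C. Formazan was dissolved in DMSO and read at 540 nm. Triplicate wells per concentration. IC50 is the concentration reducing absorbance to 50% of control, reported as mean ± SD.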

The next experiment has as its system Pichia kudriavzevii. Briefly: Antifungal activity against Candida krusei NRRL Y-7179 by NCCLS M27-A2 microbroth dilution method. The class given is functional.
For experiment [2], the system named is Candida albicans. Put plainly: Antifungal activity against Candida albicans clinical isolate by NCCLS M27-A2 microbroth dilution method. It is filed as functional. A general note: In broth dilution the organism is exposed to a series of concentrations in liquid medium.
Experiment [3] relates to Nakaseomyces glabratus. Briefly: Antifungal activity against Candida glabrata clinical isolate (Osmangazi university) by NCCLS M27-A2 microbroth dilution method. It is filed as functional.
Experiment [4] has as its system Candida albicans. Briefly: Antifungal activity against Candida albicans ATCC 90028 by NCCLS M27-A2 microbroth dilution method. It is filed as functional.
The next experiment concerns Candida parapsilosis. Put plainly: Antifungal activity against Candida parapsilosis NRRL Y-12696 by NCCLS M27-A2 microbroth dilution method. The class given is functional. Conditions: Lodderomyces parapsilosis.
For experiment [5], the system named is Candida albicans. Briefly: Antifungal activity against Candida albicans NRRL Y-12983 by NCCLS M27-A2 microbroth dilution method. It is filed as functional.

One may read the MIC as the lowest concentration that inhibits growth of the organism. Low readings indicate inhibition by little substance, high ones a need for much substance. The IC50 is the midpoint of a concentration-inhibition curve. With `Oc1ccc(CCc2nnc3n2N=C(c2ccccc2)CS3)cc1`, the MIC against Nakaseomyces glabratus [1] came out at 180 µg/mL (≈ 535 µM); with Candida tropicalis, 90 µg/mL (≈ 268 µM); in the experiment on Pichia kudriavzevii it was 370 µg/mL (≈ 1100 µM); in the experiment on Candida albicans [2], 90 µg/mL (≈ 268 µM); with Nakaseomyces glabratus [3], 40 µg/mL (≈ 119 µM); in the experiment on Candida albicans [4], 80 µg/mL (≈ 238 µM). Moreover, the minimum inhibitory concentration (MIC) in the experiment on Candida parapsilosis came out at 180 µg/mL (≈ 535 µM); in the experiment with Candida albicans [5], 370 µg/mL (≈ 1100 µM). Also, half-maximal inhibition in the experiment on NIH3T3 (IC50) required 31.6 µg/mL (≈ 93.9 µM).

`O=[N+]([O-])c1ccc(C2=Nn3c(CCc4ccc(O)cc4)nnc3SC2)cc1`: the MIC in the experiment with Nakaseomyces glabratus [1] was found to be 90 µg/mL (≈ 236 µM); with Candida tropicalis, 90 µg/mL (≈ 236 µM); in the experiment with Pichia kudriavzevii, 180 µg/mL (≈ 472 µM); against Candida albicans [2], 90 µg/mL (≈ 236 µM); in the experiment on Nakaseomyces glabratus [3], 90 µg/mL (≈ 236 µM); in the experiment with Candida albicans [4], 90 µg/mL (≈ 236 µM). Moreover, the results for the MIC in the experiment on Candida parapsilosis and in the experiment with Candida albicans [5] were 40 µg/mL (≈ 105 µM) and 750 µg/mL (≈ 1970 µM), respectively. In the experiment with NIH3T3, this compound showed an IC50 of 307 µg/mL (≈ 804 µM).

Regarding `Oc1ccc(CCc2nnc3n2N=C(c2ccc(F)cc2)CS3)cc1`, the MIC with Nakaseomyces glabratus [1] amounted to 370 µg/mL (≈ 1040 µM); against Candida tropicalis, 1500 µg/mL (≈ 4230 µM); against Pichia kudriavzevii it was 180 µg/mL (≈ 508 µM); against Candida albicans [2], 180 µg/mL (≈ 508 µM); against Nakaseomyces glabratus [3], 1500 µg/mL (≈ 4230 µM); in the experiment on Candida albicans [4], 1500 µg/mL (≈ 4230 µM). Besides, the MIC in the experiment on Candida parapsilosis and in the experiment on Candida albicans [5] was 1500 µg/mL (≈ 4230 µM) each time. The same compound registered an IC50 in the experiment on NIH3T3 of 367 µg/mL (≈ 1030 µM).

As for `Oc1ccc(CCc2nnc3n2N=C(c2ccc(Cl)cc2)CS3)cc1`, the minimum inhibitory concentration (MIC) in the experiment with Nakaseomyces glabratus [1], against Candida tropicalis, in the experiment with Pichia kudriavzevii, with Candida albicans [2], in the experiment on Nakaseomyces glabratus [3] and against Candida albicans [4] was 750 µg/mL (≈ 2020 µM) in each case. The minimal inhibitory concentration (MIC) with Candida parapsilosis turned out to be 370 µg/mL (≈ 998 µM); against Candida albicans [5] it was 1500 µg/mL (≈ 4040 µM). This compound also registered an IC50 in the experiment with NIH3T3 of 86.7 µg/mL (≈ 234 µM).

Turning to `Cc1ccc(C2=Nn3c(CCc4ccc(O)cc4)nnc3SC2)cc1`, the MIC came to 750 µg/mL (≈ 2140 µM) in the experiment on Nakaseomyces glabratus [1]; 1500 µg/mL (≈ 4280 µM) in the experiment with Candida tropicalis; 370 µg/mL (≈ 1060 µM) with Pichia kudriavzevii; 750 µg/mL (≈ 2140 µM) against Candida albicans [2]; 750 µg/mL (≈ 2140 µM) against Nakaseomyces glabratus [3]; 750 µg/mL (≈ 2140 µM) in the experiment on Candida albicans [4]. The minimal inhibitory concentration (MIC) in the experiment on Candida parapsilosis amounted to 370 µg/mL (≈ 1060 µM); against Candida albicans [5], 1500 µg/mL (≈ 4280 µM). Besides, the IC50 in the experiment on NIH3T3 came out at 400 µg/mL (≈ 1140 µM).

On to `c1ccc(C2=Nn3c(CCC4CCCCC4)nnc3SC2)cc1`, for which the minimum inhibitory concentration (MIC) against Nakaseomyces glabratus [1] amounted to 90 µg/mL (≈ 276 µM); against Candida tropicalis, 180 µg/mL (≈ 551 µM); with Pichia kudriavzevii, 180 µg/mL (≈ 551 µM); with Candida albicans [2] it was 90 µg/mL (≈ 276 µM); against Nakaseomyces glabratus [3], 90 µg/mL (≈ 276 µM); against Candida albicans [4], 90 µg/mL (≈ 276 µM). Further, the MIC with Candida parapsilosis came out at 370 µg/mL (≈ 1130 µM); against Candida albicans [5] it was 180 µg/mL (≈ 551 µM). The compound also showed a half-maximal inhibitory concentration (IC50) in the experiment on NIH3T3 of 433 µg/mL (≈ 1330 µM).

Consider `O=[N+]([O-])c1ccc(C2=Nn3c(CCC4CCCCC4)nnc3SC2)cc1`, for which the MIC amounted to 90 µg/mL (≈ 242 µM) in the experiment on Nakaseomyces glabratus [1]; 180 µg/mL (≈ 485 µM) in the experiment with Candida tropicalis; 180 µg/mL (≈ 485 µM) against Pichia kudriavzevii; 90 µg/mL (≈ 242 µM) in the experiment on Candida albicans [2]; 90 µg/mL (≈ 242 µM) in the experiment on Nakaseomyces glabratus [3]; 90 µg/mL (≈ 242 µM) in the experiment on Candida albicans [4]. The minimal inhibitory concentration (MIC) against Candida parapsilosis amounted to 180 µg/mL (≈ 485 µM); in the experiment with Candida albicans [5], 90 µg/mL (≈ 242 µM). For the same compound, the concentration for half-maximal inhibition (IC50) in the experiment on NIH3T3 was 210 µg/mL (≈ 565 µM).

Take `Fc1ccc(C2=Nn3c(CCC4CCCCC4)nnc3SC2)cc1`: the MIC in the experiment with Nakaseomyces glabratus [1] amounted to 90 µg/mL (≈ 261 µM); in the experiment with Candida tropicalis, 750 µg/mL (≈ 2180 µM); in the experiment with Pichia kudriavzevii, 90 µg/mL (≈ 261 µM); with Candida albicans [2], 370 µg/mL (≈ 1070 µM); against Nakaseomyces glabratus [3], 370 µg/mL (≈ 1070 µM); against Candida albicans [4], 90 µg/mL (≈ 261 µM). For the same compound, the MIC in the experiment with Candida parapsilosis was 370 µg/mL (≈ 1070 µM); in the experiment with Candida albicans [5], 90 µg/mL (≈ 261 µM). For the same compound, the IC50 in the experiment on NIH3T3 turned out to be 106 µg/mL (≈ 308 µM).

For `Clc1ccc(C2=Nn3c(CCC4CCCCC4)nnc3SC2)cc1`, the MIC is 40 µg/mL (≈ 111 µM) in the experiment with Nakaseomyces glabratus [1]; 90 µg/mL (≈ 249 µM) in the experiment with Candida tropicalis; 370 µg/mL (≈ 1030 µM) in the experiment on Pichia kudriavzevii; 180 µg/mL (≈ 499 µM) in the experiment on Candida albicans [2]; 90 µg/mL (≈ 249 µM) against Nakaseomyces glabratus [3]; 40 µg/mL (≈ 111 µM) against Candida albicans [4]. For the same compound, the minimal inhibitory concentration (MIC) with Candida parapsilosis is 20 µg/mL (≈ 55.4 µM); against Candida albicans [5] it was 40 µg/mL (≈ 111 µM). In the experiment with NIH3T3, this compound had an IC50 of 103 µg/mL (≈ 285 µM).

For the compound `Cc1ccc(C2=Nn3c(CCC4CCCCC4)nnc3SC2)cc1`, the minimum inhibitory concentration (MIC) with Nakaseomyces glabratus [1] is 180 µg/mL (≈ 529 µM); against Candida tropicalis, 750 µg/mL (≈ 2200 µM); against Pichia kudriavzevii it was 180 µg/mL (≈ 529 µM); with Candida albicans [2] it was 90 µg/mL (≈ 264 µM); with Nakaseomyces glabratus [3] it was 90 µg/mL (≈ 264 µM); against Candida albicans [4] it was 180 µg/mL (≈ 529 µM). Further, the MIC against Candida parapsilosis worked out at 370 µg/mL (≈ 1090 µM); in the experiment with Candida albicans [5], 90 µg/mL (≈ 264 µM). The IC50 in the experiment with NIH3T3 was 198 µg/mL (≈ 582 µM).

As for `CC(=O)N1CCN(c2ccc(OCC3COC(Cn4ccnc4)(c4ccc(Cl)cc4Cl)O3)cc2)CC1` (stereo not drawn) [KETOCONAZOLE], the minimum inhibitory concentration (MIC) in the experiment with Nakaseomyces glabratus [1] worked out at 7 µg/mL (≈ 13.2 µM); with Candida tropicalis, 3 µg/mL (≈ 5.65 µM); in the experiment on Pichia kudriavzevii, 3 µg/mL (≈ 5.65 µM); with Candida albicans [2], 30 µg/mL (≈ 56.5 µM); with Nakaseomyces glabratus [3] it was 15 µg/mL (≈ 28.2 µM); in the experiment with Candida albicans [4], 30 µg/mL (≈ 56.5 µM). The MIC worked out at 7 µg/mL (≈ 13.2 µM) with Candida parapsilosis and 15 µg/mL (≈ 28.2 µM) in the experiment with Candida albicans [5].
